MrgX1 allo act – positive allosteric modulators of MrgX1, primary screen, HEK293 cells, Fluo-4 calcium flux; Mas-related G-protein coupled receptor member X1 (Homo sapiens), Q96LB2; FDSS; stronger effect = higher value; B-score at 10 µM; 0.63% of 310,000 active; AID 588675, 2011;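 active = plate-corrected calcium response at least 3 library SD above typical, normal starting fluorescence, not activating the receptor alone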;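 note: compound read alongside a low EC10 to EC30 dose of BAM8-22 agonist; peak minus trough fluorescence over baseline measured at the second addition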
Target sequence (Q96LB2 whole entry, looked up): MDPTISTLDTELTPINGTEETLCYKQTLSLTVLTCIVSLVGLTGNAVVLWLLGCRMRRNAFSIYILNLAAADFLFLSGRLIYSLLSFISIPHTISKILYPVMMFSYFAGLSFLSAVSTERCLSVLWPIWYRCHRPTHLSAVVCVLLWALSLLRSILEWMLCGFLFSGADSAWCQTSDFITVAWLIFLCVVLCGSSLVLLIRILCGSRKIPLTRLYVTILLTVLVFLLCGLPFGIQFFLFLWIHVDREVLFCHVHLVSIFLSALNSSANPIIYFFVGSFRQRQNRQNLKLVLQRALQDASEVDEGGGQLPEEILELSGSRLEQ
MrgX1 ag – agonists of human MrgX1 receptor, primary screen, HEK293 cells, Fluo-4 calcium flux; Mas-related G-protein coupled receptor member X1 (Homo sapiens), Q96LB2; Fluo-4 calcium fluorescence, agonist mode; stronger effect = higher value; B-score at 10 µM; 0.44% of 310,000 active; AID 588627, 2011;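 active = calcium response B-score plate-corrected fluorescence ratio at least 3 library SD, with starting fluorescence B-score inside 5 SD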
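Test system: Stable human MrgX1 HEK293 cell line | Schedule: Overnight plating before 1 h dye loading | Read-out basis: Baseline-normalised fluorescence change ratio, B-scored | Detection: Kinetic calcium dye fluorescence, Fluo-4 NW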
RGS4 act – RGS4 potentiators or activators, primary screen, cell-based, HEK293 M3R inducible RGS4, calcium flux; B-score at 10 µM; carbachol calcium flux Fluo4; stronger effect = lower value; AID 463111, 2010; 0.92% of 310,000 active;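 active = B-score of the integrated calcium signal more than 4 SD below the library mean, with starting fluorescence not abnormally high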;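 note: negative B-score means reduced calcium response which marks RGS4 activation or potentiation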
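Test system: HEK293 cells with stable M3R and inducible RGS4; also added: carbachol at ECmax as muscarinic agonist stimulus; schedule: dye loading 30 min 37 °C, buffer rest 30 min RT; technique: kinetic calcium fluorescence imaging with Fluo4-AM dye, 2 µM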
MrgX1 antagonist – antagonists of human MrgX1 receptor, primary screen, HEK293 cells, Fluo-4 calcium flux. BAM8-22 antagonism; stronger effect = lower value. B-score at 10 µM. 1.3% of 310,000 active. AID 588676, 2011;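 active = calcium-response B-score plate-corrected more than 3 library SD below zero, starting fluorescence within 5 deviations, no agonist response on first addition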;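 note: peak minus trough fluorescence over baseline after final BAM8-22 challenge near maximal dose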
RGS4 block – RGS4 inhibitors, primary screen, cell-based, HEK293 M3R inducible RGS4, calcium flux; B-score at 10 µM; AID 463165, 2010; Fluo-4 calcium flux; stronger effect = higher value; triggered by carbachol at its EC20; 0.45% of 310,000 active;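 active = B-score, a plate-corrected calcium signal, over three deviations above library mean, with baseline fluorescence within five deviations of library mean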;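 note: RGS4 expression induced by doxycycline in cells with stable M3 receptor; B-score is computed from the integrated fluorescence ratio over baseline after carbachol; higher B-score means a larger calcium signal and so more RGS4 inhibition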
* = called active by the depositor. In the library only some 3.5% were active in any assay of this set; here they are far more common.

`CCCCn1c(N)c(N(CCOC)C(=O)c2ccc3c(c2)C(=O)N(c2ccccc2C)C3=O)c(=O)[nH]c1=O` gave MrgX1 allo act inactive, MrgX1 ag inactive, RGS4 act inactive, MrgX1 antagonist inactive and RGS4 block inactive.
`COc1ccc(-c2cc(C(=O)N3CCCCCC3)c3ccccc3n2)c(OC)c1` gave MrgX1 allo act inactive, MrgX1 ag inactive, RGS4 act inactive, MrgX1 antagonist inactive and RGS4 block inactive.
For NC(=S)N/N=C/c1c[nH]c2ccc(OCc3ccccc3)cc12 the results were MrgX1 allo act inactive, MrgX1 ag inactive, RGS4 act -7.1*, MrgX1 antagonist inactive and RGS4 block inactive.
Screening COc1ccc2cc(-c3[nH]ncc3CN3CCCCO3)ccc2c1 returned MrgX1 allo act inactive, MrgX1 ag 35*, RGS4 act inactive, MrgX1 antagonist inactive and RGS4 block inactive.
CNC[C@H](Cc1ccccc1)NC[C@@H](Cc1cccc2ccccc12)NCCc1ccc(C)cc1 was read as MrgX1 allo act inactive, MrgX1 ag inactive, RGS4 act -8.2*, MrgX1 antagonist inactive and RGS4 block inactive.
CN1CCN(CCCNC(=O)c2ccc(/C=C3/Sc4ccccc4N(Cc4cccc(Cl)c4)C3=O)cc2)CC1 was read as RGS4 act -7.7* and RGS4 block inactive.
`COc1ccc(/C=C2/C(=O)N(c3ccccc3)N=C2C)cc1` gave MrgX1 allo act inactive, MrgX1 ag inactive, RGS4 act inactive, MrgX1 antagonist inactive and RGS4 block inactive.
COc1cccc(-c2nc(CS(=O)(=O)CC(=O)NCc3ccc4c(c3)OCO4)c(C)o2)c1 was read as MrgX1 allo act inactive, MrgX1 ag inactive, RGS4 act inactive, MrgX1 antagonist inactive and RGS4 block inactive.
CCN(CC)C(=O)CSC(Nc1ccc(F)cc1)=C(C#N)C#N was read as MrgX1 allo act inactive, MrgX1 ag 44*, RGS4 act inactive, MrgX1 antagonist inactive and RGS4 block inactive.
`COc1cc(-c2nnn(CC(=O)NC3CCS(=O)(=O)C3)n2)ccc1OCc1ccccc1` (stereo not given) gave MrgX1 allo act inactive, MrgX1 ag inactive, RGS4 act inactive, MrgX1 antagonist inactive and RGS4 block inactive.
Cc1onc(-c2c(Cl)cccc2Cl)c1C(=O)N1CCc2ccccc21 was read as MrgX1 allo act inactive, MrgX1 ag inactive, RGS4 act -7.6*, MrgX1 antagonist inactive and RGS4 block inactive.
For Cc1occc1-c1nnc(SCC(=O)Nc2c(F)cccc2F)n1C the results were MrgX1 allo act inactive, MrgX1 ag inactive, RGS4 act inactive, MrgX1 antagonist inactive and RGS4 block inactive.
`N/C(=N\OC(=O)c1ccc(=O)n(Cc2ccccc2)c1)c1ccccn1` gave MrgX1 allo act inactive, MrgX1 ag inactive, RGS4 act inactive, MrgX1 antagonist -5.1* and RGS4 block inactive.
O=C(Cc1ccc(Cl)cc1)Nc1ccccc1N1CCN(C(=O)c2ccccc2)CC1 was read as MrgX1 allo act inactive, MrgX1 ag inactive, RGS4 act -7.1*, MrgX1 antagonist inactive and RGS4 block inactive.
Screening O=C(NN1CCOCC1)c1ccc(Br)cc1 returned MrgX1 allo act inactive, MrgX1 ag inactive, RGS4 act inactive, MrgX1 antagonist inactive and RGS4 block inactive.
For Cn1c(SCC(=O)Nc2nc(C(C)(C)C)cs2)nnc1C1CC1 the results were MrgX1 allo act inactive, MrgX1 ag inactive, RGS4 act inactive, MrgX1 antagonist inactive and RGS4 block inactive.
`COc1ccc2nc(N3C(=O)/C(=C/c4ccccc4)NC3=S)sc2c1` gave MrgX1 allo act 6.8*, MrgX1 ag inactive, RGS4 act inactive, MrgX1 antagonist inactive and RGS4 block inactive.
For COc1cc(/C=C2\CC/C(=C\c3cc(OC)c(OC)c(OC)c3)C2=O)cc(OC)c1OC the results were MrgX1 allo act inactive, MrgX1 ag inactive, RGS4 act inactive, MrgX1 antagonist inactive and RGS4 block inactive.
